Shown are actives, neighbours in structure and some others; about 2.4% of the full set was active somewhere.
E-sel inducer: E-selectin induction on HUVECs; activation, % at 7.58 µM; AID 686992; P16581; hit rate 0.37% among 260,000; HUVEC E-selectin immunofluorescence imaging; normalized: neutral wells 0, TNF-alpha wells 100;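 active means mean E-selectin-positive cell signal at least 10% of the positive control, reached in at least 60% of replicates, without over 20% cell loss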
Target sequence (P16581 whole entry, looked up): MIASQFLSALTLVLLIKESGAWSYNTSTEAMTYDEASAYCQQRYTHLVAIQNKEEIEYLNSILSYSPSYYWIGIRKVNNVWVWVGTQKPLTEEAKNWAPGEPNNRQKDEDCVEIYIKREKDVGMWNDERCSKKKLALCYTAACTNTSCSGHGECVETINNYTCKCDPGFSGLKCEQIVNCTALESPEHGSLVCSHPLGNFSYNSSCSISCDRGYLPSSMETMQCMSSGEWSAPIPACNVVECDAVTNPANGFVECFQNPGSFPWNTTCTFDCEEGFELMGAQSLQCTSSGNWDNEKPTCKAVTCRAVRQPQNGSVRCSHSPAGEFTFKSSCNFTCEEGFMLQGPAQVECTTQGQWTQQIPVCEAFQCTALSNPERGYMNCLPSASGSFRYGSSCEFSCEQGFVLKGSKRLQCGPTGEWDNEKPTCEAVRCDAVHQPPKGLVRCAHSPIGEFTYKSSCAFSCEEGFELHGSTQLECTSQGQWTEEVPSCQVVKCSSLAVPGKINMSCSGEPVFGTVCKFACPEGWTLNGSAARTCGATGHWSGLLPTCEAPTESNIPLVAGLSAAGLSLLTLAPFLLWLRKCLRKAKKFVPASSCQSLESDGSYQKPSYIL
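Test system – human umbilical vein endothelial cells (HUVEC), E-selectin induction · Input – 3,000 HUVEC seeded per well · Buffer or medium – EGM-2, gelatin · Compound dosing – single-point compound dose · Detection – immunofluorescence imaging · Measure – percent E-selectin-positive cells · Controls – TNF-alpha high, DMSO low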
Ecoli rRNA inh: selective bacterial rRNA inhibition in E. coli. E. coli WT GFP vs humanized-ribosome RFP mutants, fluorescence, 24 h; active compounds read low; DMSO median 0, no signal -100. GFP signal change (wild-type ribosome), % (no concentration beside the values). hit rate 1.6% among 350,000;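 active means significant combined selectivity score with lowered wild-type GFP, culture density cut under 30%, mutant RFP and density less affected; inactive means any of these conditions unmet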
EWS-Fli block: blocks EWS/Fli oncoprotein-driven transcription | A673 NR0B1-luciferase reporter, viability-normalised | inhibition, % at 12.6 µM | hit rate 0.67% among 350,000 | AID 651661;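 active means mean inhibition of at least 50% after viability correction, with every replicate also passing that limit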;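 further: firefly luciferase signal divided by Alamar Blue viability fluorescence both relative to DMSO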
LGR2 antag: inhibitors of bursicon-induced Drosophila LGR2 receptor cAMP signaling; HEK293 LGR2, CRE-luciferase, bursicon-stimulated, 4 h; AID 720647; hit rate 0.35% among 380,000; inhibition, % at 9.99 µM;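 active means drop in luminescence signal, shown as inhibition above about 50% in the replicate tests, limit read from the data, passing the limit was not always enough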;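 further: agonist challenge used bursicon conditioned medium at about half maximal strength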
A number is an active result; 0 = inactive; - = no result shown; ! = not active in a repeat.

SMILES | E-sel inducer | Ecoli rRNA inh | EWS-Fli block | LGR2 antag
COc1ccc(C(=O)c2cc3ccc(O)cc3oc2=O)cc1 | - | -18 | 0 | 0
C[C@H]1CN([C@@H](C)CO)C(=O)c2cc(NC(=O)Nc3ccc(C(F)(F)F)cc3)ccc2O[C@@H]1CN(C)Cc1ccc(Cl)c(Cl)c1 | 0 | 0 | 57.9 | 0
CC(C)CC#Cc1ccc2c(c1)O[C@@H](CN(C)C)[C@H](C)CN([C@@H](C)CO)S2(=O)=O | 0 | 0 | 0 | 0
COc1c(OC(C)=O)ccc(/C=C/c2ccc3ccccc3n2)c1[N+](=O)[O-] | - | -43 | 0 | 0
COc1ccccc1C(=O)NC(=S)Nc1cccnc1Cl | 0 | 0 | 57.4 | 84.2
O=C(CSc1nnc(NC(=O)c2ccc3c(c2)OCO3)s1)NCc1ccco1 | 0 | 0 | 0 | 60.0
O=C(c1cccnc1)N1CC2(C1)[C@H](c1ccccc1)[C@@H](CO)N2C(=O)c1cccnc1 | 0 | 0 | 0 | 0
COCCCNC(=O)c1cc2c(-c3ccc(Cl)cc3)nn(C)c2s1 | - | 0 | 0 | 0
Cc1ccc2c(c1)C(=O)N1[C@H]3c4cc(C)ccc4OC[C@@H]3[C@H](c3ccccc3)[C@]1(C)C(=O)N2 | 0 | 0 | 0 | 0
CCCc1c(C(=O)Nc2ccc(OC)cc2)cnn1-c1ccccc1 | 0 | -24 | 0 | 0
COc1ccc(NC(=O)CCN(c2ccc(OC)cc2)S(=O)(=O)c2ccc(C)c(C)c2)cc1 | 0 | -26.6 | 0 | 0
Cc1cc(NC(=O)COC(=O)c2ccccc2S(=O)(=O)N(C)c2ccccc2)no1 | - | -33 | 0 | 0
Clc1ccc(/C=C\c2nccc3c2[nH]c2ccccc23)cc1 | - | -24.9 | 0 | 0
COc1ccc(Cl)cc1NC(=O)CN(C)CC(=O)Nc1cc(OC)c(OC)c(OC)c1 | 0 | 0 | 61.8 | 0
O=C(O)c1cccc2c1-c1ccccc1/C2=N\Nc1ccccc1 | 0 | -39 | 0 | 0
COc1ccc(-c2cc3cc4c(cc3cn2)OCO4)cc1 | 0 | 0 | 0 | 65
CCOC(=O)c1ccc(NC(=O)COc2ccccc2CNCCc2ccccc2)cc1 | 0 | 0 | 0 | 71
Cc1ccc(S(=O)(=O)Nc2cccc3c2O[C@H](CN(C)C(=O)Nc2ccc4c(c2)OCO4)[C@@H](C)CN([C@H](C)CO)C3=O)cc1 | 0 | 0 | 0 | 0
COC(=O)COc1cc(OCC(=O)OC)c2c(-c3ccccc3)cc(=O)oc2c1 | 0 | 0 | 0 | 0
COc1cccc(S(=O)(=O)N(C)C[C@@H]2Oc3ncc(C#Cc4ccc(F)cc4)cc3C(=O)N([C@H](C)CO)C[C@@H]2C)c1 | 0 | 0 | 0 | 0
CCCCCCCCCCCCCCCC[N+](C)(C)CC | 0 | 0 | 53 | 0
COc1cc(NC(=O)Cn2nc(C(F)(F)F)c(Br)c2C)cc([N+](=O)[O-])c1 | 0 | -15 | 0 | 0
CCN(CC)c1ccc(/C=N/NC(=O)c2ccc(Br)o2)cc1 | 0 | -23.0 | 0 | 0
O=C(c1ccncc1)N1C[C@H]2[C@@H](c3ccccc31)[C@H](CO)N2C(=O)c1ccccc1F | 0 | 0 | 0 | 0
C[C@@H]1CCCCO[C@@H](CN(C)CC2CCCCC2)[C@H](C)CN([C@@H](C)CO)C(=O)c2cc(NC(=O)Nc3ccc(F)cc3)ccc2O1 | 0 | 0 | 0 | 0
SMILES | E-sel inducer | Ecoli rRNA inh | EWS-Fli block | LGR2 antag
COc1ccc(N(CC(=O)Nc2ccc(C)c(C)c2)S(=O)(=O)c2c(C)noc2C)cc1 | 0 | 0 | - | 0
C=CCOc1ccc(C(=O)/C=C2/C(=O)Nc3ccccc32)cc1 | 0 | 0 | 0 | 0
Cc1cc(C(=O)COC(=O)c2cccnc2Cl)c(C)n1CC1CCCO1 (stereo not given) | - | 0 | 0 | -
O=C(/C=C/c1ccc(Cl)c([N+](=O)[O-])c1)Nc1cccc(NC(=O)c2ccco2)c1 | - | 0 | 0 | 56.7
CS(=O)(=O)N1CC2(C1)[C@H](c1ccccc1)[C@H](CO)N2C(=O)C1CCC1 | 0 | 0 | 0 | 0
CC(C)Oc1ccc(C(=O)Nc2nnc(SCC(=O)N3CCOCC3)s2)cc1 | - | - | 60 | 74
CC(C)NC(=O)N(C)C[C@@H]1Oc2ccc(NC(=O)Cn3cnnn3)cc2CC(=O)N([C@@H](C)CO)C[C@H]1C | 66.3 | 0 | 0 | 0
COc1ccc(-c2cc(C(F)(F)F)nc(SCc3cccc(C(=O)O)c3)n2)cc1 | - | -43 | 0 | 0
CCCNC(=O)N[C@@H]1CC[C@H](CC(=O)NCCc2ccccc2)O[C@@H]1CO | 0 | 0 | 0 | 0
O=C(N/N=C/c1cccs1)c1cc(-c2ccc(Cl)s2)[nH]n1 | 0 | -22 | 0 | 0
CNC[C@@H]1Oc2c(NC(=O)Nc3ccc(C(F)(F)F)cc3)cccc2C(=O)N([C@H](C)CO)C[C@H]1C | 0 | 0 | 0 | 0
CCC(C)NC(=O)CSc1nc2c(sc(=S)n2-c2cc(Cl)ccc2OC)c(=O)[nH]1 (stereo not given) | 0 | 0 | 0 | 0
Cc1oc2ccc(OCc3ccc(Br)cc3)cc2c1C(=O)O | 0 | -26 | 0 | 0
O=C(CCl)Nc1cccc(S(=O)(=O)NC2=NCCCCC2)c1 | 0 | 0 | 62 | 0
CCCC#Cc1ccc([C@H]2[C@@H](CO)N3C(=O)CN(C(=O)NC4CCCC4)C[C@@H]23)cc1 | 0 | 0 | 0 | 0
COc1ccc(/C=C2/CSC/C(=C/c3ccc(OC)c(OC)c3)C2=O)cc1OC | 0 | 0 | 66 | 0
CO[C@H]1CN(C)C(=O)c2cc(NC(=O)c3nc4ccccc4s3)ccc2OC[C@H](C)NC[C@H]1C | 0 | 0 | 0 | 0
Cc1cccc(NC(=O)c2cnc3ccccn3c2=O)c1 | 0 | - | 58.3 | -
CCOc1ccc(-n2c(=S)sc3c(=O)[nH]c(SCC(=O)N4CCC(C)CC4)nc32)cc1 | - | -25.1 | - | 0
Cc1onc(-c2ccccc2Cl)c1C(=O)Nc1nn[nH]n1 | - | -30.9 | 0 | 0
C[C@@H]1CN([C@@H](C)CO)C(=O)c2cccc(NC(=O)c3ccncc3)c2O[C@H]1CN(C)C(=O)Nc1cccc2ccccc12 | 26.5 | 0 | 0 | 0
CC(C)NC(=O)N(C)C[C@H]1Oc2c(NC(=O)C3CCCCC3)cccc2C(=O)N([C@@H](C)CO)C[C@@H]1C | 0 | 0 | 0 | 0
Cc1cc(C(=O)COC(=O)Cc2n[nH]c(=O)c3ccccc23)c(C)n1-c1ccc2c(c1)OCO2 | 0 | -25 | 0 | 0
COC(=O)C1=C(C)N(Cc2ccc(C(F)(F)F)cc2)C(=NCc2ccc(OC)cc2)NC1c1cccc(Cl)c1 (stereo not given) | 0 | 0 | 0 | -
O=C(Nc1cccc2cccnc12)c1ccccc1Br | - | -25 | 0 | 0
SMILES | E-sel inducer | Ecoli rRNA inh | EWS-Fli block | LGR2 antag
Cn1nc(C(F)(F)F)c(-c2ccc(Br)cc2)c1NC(=O)c1ccco1 | 0 | -32.3 | 0 | 0
COCCn1nnnc1C(c1cccs1)N1CCN(c2cc(C)ccc2C)CC1 (stereo not given) | - | - | - | 0
COC(=O)c1cc(=O)n(CCc2ccc(OC)c(OC)c2)c(=Nc2ccc(F)c(Cl)c2)s1 | 0 | 0 | 0 | 55
OCCNc1nc2nonc2nc1NCCO | 0 | 0 | 0 | 0
O=S(=O)(Nc1ncccn1)c1ccc(NC(=S)N2CCN(c3cccc(C(F)(F)F)c3)CC2)cc1 | 0 | 0 | 0 | 0
C[C@@H]1CN([C@@H](C)CO)C(=O)c2cc(-c3cccc(F)c3)cnc2O[C@H]1CN(C)C(=O)c1cnccn1 | 0 | 0 | 0 | 0
O=C(N/N=C/c1cccc(O)c1)NC1CCCCC1 | 0 | -25 | 0 | 0

Assay outcomes deposited in PubChem by Broad Institute.
